# Only some compounds are listed: those with a hit (about 1.3% of all), similar ones and a draw of the others.
# S1P3 antag: S1P3 (human) receptor antagonism; Q99500; CHO S1P3 NFAT-BLA reporter, FRET fluorescence, antagonist mode; inhibition, % at 4.98 µM; 170,000 tested, 0.27% active; AID 485;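 active = inhibition above the plate cutoff, the mean inhibition of test wells on that plate plus 3 SD, cut at about 28% in these data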;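 also: cells challenged with S1P at its EC80 of 0.8 µM; blue over green emission ratio from cleaved BLA substrate after 4 h stimulation; 0% = S1P-stimulated wells and 100% = unstimulated DMSO-only wells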
# MDM2 E3 inh: Mdm2 E3 ligase (human) inhibition; Q00987; cell-based MDM2 ubiquitination luciferase reporter, 2 h; 0 = plate control, 100 = twice control, blank-subtracted; signal enhancement, % at 5 µM; 210,000 tested, 0.11% active;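 active = signal enhancement of 30% or more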;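 also: luminescence tracks abundance of the self-degrading MDM2-luciferase fusion protein; higher signal means inhibition of MDM2 E3 ligase activity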
#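 Assay system: mammalian cells stably expressing self-ubiquitinating, self-degrading MDM2 E3–luciferase fusion. Quantity: 2000 cells in each well. Medium: DMEM culture medium. Compound dosing: single-point 5 µM. Timing: cell settling 4 h, compound treatment 2 h, both 37 °C. Technique: luciferase luminescence. Read-out basis: percent signal gain over controls, blank-subtracted. Benchmarks: plate controls and plate blanks.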
# S1P4 ag: activates the human S1P4 receptor; O95977; S1P4-expressing cell line, agonist reporter assay; activation, % at 4.98 µM; 220,000 tested, 0.35% active; AID 1509; in the data active = activation above about 11%;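 also: 0% = DMSO vehicle and 100% = reference agonist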
# Target sequence (O95977 whole entry, looked up): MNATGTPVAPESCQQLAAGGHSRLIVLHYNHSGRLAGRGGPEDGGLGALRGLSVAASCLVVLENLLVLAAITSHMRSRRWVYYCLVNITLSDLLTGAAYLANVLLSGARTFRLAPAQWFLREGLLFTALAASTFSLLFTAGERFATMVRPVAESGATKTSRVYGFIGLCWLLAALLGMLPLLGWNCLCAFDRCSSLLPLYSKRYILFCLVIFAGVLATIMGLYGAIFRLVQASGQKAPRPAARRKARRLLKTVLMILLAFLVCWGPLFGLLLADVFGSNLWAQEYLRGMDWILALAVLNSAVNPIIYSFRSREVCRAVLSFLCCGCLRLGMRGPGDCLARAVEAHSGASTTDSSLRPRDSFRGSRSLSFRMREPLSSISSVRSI
# Hsp70 activator: Hsp70 transcriptional activation, primary screen; HeLa Hsp70 promoter luciferase reporter, luminescence; scaled: vehicle 0, proteasome-inhibitor control 100%; activation, % at 10 µM; 200,000 tested, 0.04% active; AID 1203;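 active = activation above the mean across all tested compounds plus 3 SD, cutoff set per campaign, cut at about 5.5% in these data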;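 also: 100% = MG132 at 30 µM as the positive control and 0% = DMSO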
# Dynein cargo inh: dynein cargo transport inhibition | 3617.4 mouse cells, GR-EGFP nuclear translocation imaging; test concentration mostly 20 µM; stimulated with dexamethasone, 1 µM; hits give low values | z-score, hits read low | 220,000 tested, 0.47% active | AID 1381;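 active = plate z-score of nuclear minus cytoplasmic receptor signal below a set negative limit, without overly bright fluorescence or cell loss, cut at about -3.5 in these data, passing the limit was not always enough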;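 also: z-score of nuclear minus cytoplasmic ring GR-EGFP intensity difference per well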
#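 medium = tetracycline-free induction medium containing charcoal-stripped FBS | also added = 1.0 µM final dexamethasone stimulus | schedule = 48 h induction, 1 h compound, 30 min dex at 37 °C | technique = fixed, Hoechst-stained cells imaged at 10x for EGFP | measure = GR-EGFP nuclear translocation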
# S1P4 antag: human S1P4 receptor antagonism; 220,000 tested, 0.26% active; O95977; inhibition, % at 4.98 µM; AID 1510; S1P4-expressing cells, antagonist mode, reporter read-out; in the data active = inhibition above about 29%;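 also: 0% = wells stimulated with agonist and 100% = vehicle wells without agonist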
# The depositor's hits bear a star; · = no result given.
SMILES,S1P3 antag,MDM2 E3 inh,S1P4 ag,Hsp70 activator,Dynein cargo inh,S1P4 antag
CC(C)n1cnc2c(N(C)c3ccccc3)nc(N(CCN(C)C)Cc3ccccc3)nc21,·,35.1*,·,·,-3.66,·
CCCCC(=O)/C=C/n1c(=S)oc2ccccc21,-11.0,68.5*,0.9,-0.2,-3.3,-13.9
COc1ccc(C(=O)N/C=C/n2cnc3cc(C(F)(F)F)ccc32)cc1,1.2,·,1.4,·,-0.357,-6.3
COc1ccc(C)cc1NC(=O)C(OC(=O)CNC(=O)c1cc(C)cc(C)c1)c1ccccc1 (stereo not given),-12.9,67.2*,-0.4,-0.3,-0.697,-5.3
Cc1nc(NC(=O)CSc2ccccc2N)sc1C,-1.2,5.0,-1.1,0.1,-0.706,1.1
COc1ccc(C)cc1S(=O)(=O)N(C)CC(=O)NC1CCCCCC1,-18.6,-11.7,-0.2,0.4,-0.35,-7.7
Cc1ccccc1Cn1c(=O)n(Cc2ccco2)c(=O)c2ccccc21,55.1*,1.4,1.8,-0.4,-0.424,-0.5
CC1CCCCC1NC(=O)CCCn1c(=S)[nH]c2ccccc2c1=O (stereo not given),-10.5,-1.8,-0.9,0.2,1.09,3.5
COc1ccc2[nH]c3c4c(ccc3c2c1)C(=O)C=CC4=O,-0.5,32.0*,2.3,·,-5.23*,14.0
COc1cccc(NC(=O)Cc2ccccc2)c1,-35.8,-26.4,0.8,-0.1,0.81,-1.0
Cc1nc2ccccn2c1C(=O)NN,-5.2,-12.9,0.8,-0.4,-0.721,-15.1
CCN(C(=O)COC(=O)/C=C/c1c(C)nn(-c2ccccc2)c1C)C1CCS(=O)(=O)C1 (stereo not given),9.6,·,2.3,·,1.23,1.9
Cc1ccc(N(C)C(=O)n2cnc3ccccc32)cc1,-0.6,-4.9,5.8,-0.4,-0.334,-0.1
COc1ccc(C)cc1S(=O)(=O)N(C)CC(=O)NC1CCCCC1,-14.5,30.1*,2.3,-0.2,2.55,-24.1
O=C(O)CCc1ccc(-c2ccc(Br)cc2)n1CC(=O)O,5.5,34.4*,-1.1,-0.3,0.209,-10.9
O=C(NCc1ccccc1)c1ccccc1OCC(=O)N1CCCCC1,·,-17.3,-2.1,-0.1,0.515,-3.2
COc1cccc(N2C(=O)C(CC(=O)Nc3ccc(F)cc3)N(C3CCCCC3)C2=O)c1 (stereo not given),102.9*,-14.1,-0.4,0.1,-0.79,12.9
CN(Cc1cc(=O)n2ccsc2n1)c1ccccc1,-3.1,-4.0,1.7,-0.4,0.205,3.4
O=C(c1cccc(C(=O)N(c2ccccn2)C2CCCCC2)c1)N(c1ccccn1)C1CCCCC1,0.7,-3.8,1.2,-0.3,-0.514,5.2
O=c1c2cc(NC(=S)NCc3cccnc3)ccc2nc2n1CCCCC2,3.7,-2.9,0.0,-0.1,-0.452,-19.7
CCOC(=O)c1cc2c(=O)n3ccccc3nc2n(CC2CCCO2)c1=NC(C)=O (stereo not given),·,·,17.9*,-0.4,-0.756,-22.8
Cc1cccn2cc(CCNS(=O)(=O)c3cccs3)nc12,2.8,-2.6,1.0,·,-0.478,-8.6
CC(=O)c1ccc(N2CCN(C(=O)c3ccc4c(Cl)c5c(nc4c3)CCCC5)CC2)cc1,-4.4,11.4,0.9,0.0,-3.6*,8.8
Cc1nn(-c2ccccc2)c(Cl)c1/C=N/NC(=O)c1ccco1,·,-11.1,-0.7,0.5,0.357,-0.2
Cc1cccc(N(CC(=O)O)CC(=O)O)c1,-16.8,-7.7,0.0,-0.1,0.243,3.9
SMILES,S1P3 antag,MDM2 E3 inh,S1P4 ag,Hsp70 activator,Dynein cargo inh,S1P4 antag
COC(=O)[C@@H]1C[C@]2(OC(=O)c3ccccc3)C=CC(=O)C[C@@H]2N1C(=O)OCc1ccccc1,-7.8,·,-0.8,0.1,-6.49*,27.1
COc1ccc(C2C(CC(=O)O)=C(O)C(=O)N2c2ccccc2)cc1 (stereo not given),3.7,33.5*,2.9,0.3,-1.15,-8.3
COC(=O)/C(=C\c1cc(OC)c(OC)c(OC)c1)c1nc2ccccc2[nH]1,-3.9,-5.3,1.3,0.0,-2.72,-9.8
CON(C)S(=O)(=O)c1ccc2c(c1)N(Cc1ccc(C)cc1)C(=O)C1CCCN21 (stereo not given),-11.4,4.8,0.1,-0.3,-0.231,1.7
O=C(/C=C/c1ccncc1)c1ccc(NC(=O)c2ccccc2F)cc1,0.8,-7.5,2.5,-0.4,-0.376,37.4*
CN(C)c1ccc(C(=O)Nc2nc3c(s2)CCCC3)cc1,90.2*,-57.9,-0.3,-0.4,0.11,2.3
Cc1ccc2[nH]c3c(c2c1)SC(C)(C)CC3=O,-16.1,-17.6,0.4,-0.3,-0.393,6.7
COc1ccc2o/c(=N\O)c(C(=O)Nc3ccccc3OC)cc2c1,·,-6.7,-1.3,0.1,-4.15*,7.7
CCN(C(=O)CSc1nc2ccccc2c(=O)n1-c1cccc(C)c1)C1CCS(=O)(=O)C1 (stereo not given),2.4,62.6*,0.6,-0.3,-0.52,-17.4
O=C(Cn1cnc2ccccc2c1=O)Nc1ccc2c(c1)OCO2,-6.5,-6.8,-0.9,-0.3,-0.232,-0.2
CCN(CCNC(=O)C1CCN(S(=O)(=O)c2cccc3cccnc23)CC1)c1ccccc1,-30.5,-20.9,0.0,-0.1,1.22,-0.9
O=C(CCCn1c(=S)[nH]c2ccccc2c1=O)NC1CCCC1,60.2*,-12.0,0.6,-0.1,-0.841,18.0
COc1ccc(OC)c(N=c2ssnc2Cl)c1,·,-8.3,-0.5,-0.3,-4.74*,-12.5
COc1ccc(N2C(=S)N=C(Nc3ccccc3)C23CCCCC3)cc1,-11.4,30.1*,1.0,-0.3,0.113,-9.3
CC(C)c1nnc(NC(=O)C2CCCCC2)s1,93.9*,-13.9,4.3,0.1,1.75,-27.2
CCN(c1ccc(NC(=O)COC(=O)/C=C/c2cccs2)cc1)C(C)C,-18.8,-16.6,1.8,-0.2,0.854,-6.4
CCOC(=O)c1c(C)nc2ccccn12,70.5*,1.7,-1.0,-0.1,0.0915,-14.1
Cc1nnc(NC(=O)CSc2nnc(Cc3cccn3C)n2-c2cccc(C(F)(F)F)c2)s1,88.1*,-16.1,0.3,-0.2,0.526,-6.5
CCc1ccccc1NC1c2ccccc2C(=O)N1Cc1ccco1 (stereo not given),74.6*,-9.2,0.4,0.0,0.117,-26.5
Nc1ccn([C@@H]2O[C@H](CO)[C@@H](O)[C@@H]2O)c(=O)n1,-31.3,·,11.5*,-0.3,0.311,14.0
CC(C)CCn1c(=O)c2ccccc2n2c(CN3CCCC3)nnc12,3.1,-23.4,0.3,1.0,0.227,-20.4
CCCCN(C)C(=O)c1cn(C)c2ccc(S(=O)(=O)N(C)C)cc2c1=O,86.7*,-24.1,0.0,-0.4,1.57,2.7
CCOC(=O)c1ccccc1NC(=O)Cn1c(-c2nonc2N)nc2ccccc21,56.5*,-1.6,-0.3,-0.2,1.22,-11.4

# Bioassay records (PubChem)
